Assay results gathered from unrelated publications.
Each line is one published result; the experiments were not run side by side.
Effect on: DPPH scavenging

For `Oc1ccc(Br)cc1C=NCCN1CCOCC1`, the inhibition was 36.5% (absorbance; 160 µM).
For `Cc1ccc(C(C)C)cc1NC(=O)COC(=O)c1ccc(O)c(O)c1`, the inhibition was 91.8% (100 µg/mL).
With `COc1cc(C=CC(=O)CC(c2ccc(N(C)C)cc2)n2ccnc2)ccc1O` (stereo not drawn) the inhibition was 73.5% (100 µg/mL).
`O=C1O[C@H]([C@@H](O)CO)C(O)=C1O` gave an inhibition of 59% (absorbance; 120 µM).
`Cc1ccc(N(O)N=Nc2ccc(S(=O)(=O)Nc3onc(C)c3C)cc2)cc1` has an inhibition of 32.6% (absorbance; 300 µg/mL).
`COc1cc(C=Cc2cc(-c3ccccc3)nc(O)n2)ccc1O` has an inhibition of 73.6% (100 µg/mL).
`CCN(O)N=Nc1ccc(S(=O)(=O)Nc2nccs2)cc1` gave an inhibition of 25.2% (absorbance; 240 µg/mL).
The inhibition of `Cc1ccc(C(C)C)cc1NC(=O)COC(=O)/C=C/c1ccccc1O` is reported as 1.15% (100 µg/mL).
`COc1cc(C=Cc2cc(-c3ccc(N(C)C)cc3)nc(O)n2)ccc1O` gave an inhibition of 39.4% (12.5 µg/mL).
`CCN(O)N=Nc1ccc(S(=O)(=O)Nc2onc(C)c2C)cc1` gave an inhibition of 22.5% (absorbance; 180 µg/mL).
`Cc1ccc(C(C)C)cc1NC(=O)COC(=O)/C=C/c1ccc(O)cc1` has an inhibition of 8.51% (100 µg/mL).
With `O=C1O[C@H]([C@@H](O)CO)C(O)=C1O` the inhibition was 57.2% (25 µg/mL).
`Cc1cc(NS(=O)(=O)c2ccc(N=NN(O)c3ccccc3)cc2)no1` has an inhibition of 21.8% (absorbance; 20 µg/mL).
`Cc1ccc(C(C)C)cc1NC(=O)COC(=O)c1cccc(O)c1` gave an inhibition of 25.2% (100 µg/mL).
With `CCCN(O)N=Nc1ccc(S(=O)(=O)Nc2cc(C)on2)cc1` the inhibition was 22.8% (absorbance; 180 µg/mL).
For `COc1cc(C=CC(=O)CC(c2ccc([N+](=O)[O-])cc2)n2ccnc2)ccc1O` (stereo not drawn), the inhibition was 37.1% (12.5 µg/mL).
The inhibition of `CC1(C)CC[C@]2(C(=O)O)CC[C@]3(C)C(=CC[C@@H]4[C@@]5(C)CC[C@H](O)C(C)(C)[C@@H]5CC[C@]43C)[C@@H]2C1` is reported as 95.6% (100 µg/mL).
For `Cc1ccc(N(O)N=Nc2ccc(S(=O)(=O)Nc3cc(C)on3)cc2)cc1`, the inhibition was 29.7% (absorbance; 240 µg/mL).
